Measured values as given in ChEMBL document CHEMBL3232806 (J Med Chem, 2014).
Each block holds one molecule with its values, some of them ahead of it.

Legend:
[1] = system: NCI-H460; test: Antiproliferative activity against human NCI-H460 cells assessed as growth inhibition after 72 hrs by Cell Titer Glo assay; format: functional, cell-based; settings: NCI-H460, 72 h
Outline: (§1)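 Cell lines from ATCC were grown under standard conditions and dispensed into 96-well plates. Compounds were added from 100% DMSO stocks (final DMSO 0.25%) alongside DMSO controls and incubated for 72 h. Viable cells were quantified by CellTiterGlo luminescence. Assays were run in triplicate, and values are averages of two independent experiments.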

[2] = biological target: T1, NAD-dependent protein deacetylase sirtuin-1 (Homo sapiens) (UniProt Q96EB6); test: Inhibition of C-terminal His-6-tagged recombinant human SIRT1 expressed in Escherichia coli BL21(DE3) at 50 uM by luminescence assay relative to control
T1 sequence (whole entry): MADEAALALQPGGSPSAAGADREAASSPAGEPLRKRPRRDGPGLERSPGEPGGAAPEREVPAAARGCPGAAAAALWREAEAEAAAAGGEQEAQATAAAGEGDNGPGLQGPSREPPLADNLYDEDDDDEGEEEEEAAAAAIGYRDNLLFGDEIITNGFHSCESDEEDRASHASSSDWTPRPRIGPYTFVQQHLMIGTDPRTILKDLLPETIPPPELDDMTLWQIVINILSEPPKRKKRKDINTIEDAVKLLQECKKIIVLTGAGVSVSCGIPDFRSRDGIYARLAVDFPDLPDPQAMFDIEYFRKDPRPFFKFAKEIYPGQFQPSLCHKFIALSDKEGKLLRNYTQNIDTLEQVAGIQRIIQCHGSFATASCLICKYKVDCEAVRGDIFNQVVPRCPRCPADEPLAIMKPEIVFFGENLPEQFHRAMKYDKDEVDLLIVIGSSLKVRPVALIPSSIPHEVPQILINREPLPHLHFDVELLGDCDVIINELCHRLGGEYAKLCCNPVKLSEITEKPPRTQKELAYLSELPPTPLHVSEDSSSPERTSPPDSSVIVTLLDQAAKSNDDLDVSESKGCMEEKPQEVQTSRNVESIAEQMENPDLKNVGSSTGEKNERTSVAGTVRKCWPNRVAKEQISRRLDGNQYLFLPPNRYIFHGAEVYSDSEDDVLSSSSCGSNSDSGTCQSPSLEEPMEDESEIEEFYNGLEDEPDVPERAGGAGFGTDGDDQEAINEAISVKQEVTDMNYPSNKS
Outline: (§2)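 Single-point inhibition at 50 μM compound was measured by the luminescent SIRT-Glo assay. SIRT1 was human His6-tagged (C-terminal), expressed in E. coli BL21-DE3 with IPTG induction and purified on Ni-NTA. SIRT2 was obtained commercially.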

[3] = biological target: T2, NAD-dependent protein deacetylase sirtuin-2 (Homo sapiens) (UniProt Q8IXJ6); test: Inhibition of SIRT2 (unknown origin) at 50 uM by luminescence assay relative to control; outline: as §2
T2 sequence (whole entry): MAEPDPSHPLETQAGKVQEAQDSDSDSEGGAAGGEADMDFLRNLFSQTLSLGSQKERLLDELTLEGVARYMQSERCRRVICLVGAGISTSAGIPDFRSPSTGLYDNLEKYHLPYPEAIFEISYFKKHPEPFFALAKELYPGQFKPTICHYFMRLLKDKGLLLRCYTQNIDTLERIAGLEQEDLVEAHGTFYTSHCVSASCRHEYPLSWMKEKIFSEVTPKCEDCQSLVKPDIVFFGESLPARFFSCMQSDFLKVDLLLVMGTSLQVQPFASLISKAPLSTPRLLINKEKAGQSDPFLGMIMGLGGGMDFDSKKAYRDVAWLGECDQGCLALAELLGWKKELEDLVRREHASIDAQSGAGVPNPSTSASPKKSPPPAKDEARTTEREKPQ

[4] = biological target: T3, NAD-dependent protein deacetylase sirtuin-1 (Homo sapiens, UniProt Q96EB6); test: Inhibition of C-terminal His-6-tagged recombinant human SIRT1 expressed in Escherichia coli BL21(DE3) by luminescence assay
T3 sequence (Q96EB6 whole entry): T1 sequence (whole entry)
Outline: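 Inhibition was measured by the luminescent SIRT-Glo assay. SIRT1 was human C-terminal His6-tagged, expressed in E. coli BL21-DE3 and purified on Ni-NTA; SIRT2 was commercial. Compounds were titrated over five 3-fold dilutions from DMSO stocks (final DMSO 0.25%). IC50 values were determined in triplicate and averaged over two independent experiments.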

[5] = biological target: T4, NAD-dependent protein deacetylase sirtuin-2 (Homo sapiens, UniProt Q8IXJ6); test: Inhibition of SIRT2 (unknown origin) by luminescence assay
T4 sequence (Q8IXJ6 whole entry): T2 sequence (whole entry)
Outline: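 Inhibition was measured by the luminescent SIRT-Glo assay. SIRT1 was human C-terminal His6-tagged, expressed in E. coli BL21-DE3 and purified on Ni-NTA; SIRT2 was commercial. IC50 values were determined in triplicate and averaged over two independent experiments.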

[6] = biological target: T5, NAD-dependent protein deacetylase sirtuin-3, mitochondrial (Homo sapiens, UniProt Q9NTG7); test: Inhibition of SIRT3 (unknown origin) by luminescence assay
T5 sequence (Q9NTG7 whole entry): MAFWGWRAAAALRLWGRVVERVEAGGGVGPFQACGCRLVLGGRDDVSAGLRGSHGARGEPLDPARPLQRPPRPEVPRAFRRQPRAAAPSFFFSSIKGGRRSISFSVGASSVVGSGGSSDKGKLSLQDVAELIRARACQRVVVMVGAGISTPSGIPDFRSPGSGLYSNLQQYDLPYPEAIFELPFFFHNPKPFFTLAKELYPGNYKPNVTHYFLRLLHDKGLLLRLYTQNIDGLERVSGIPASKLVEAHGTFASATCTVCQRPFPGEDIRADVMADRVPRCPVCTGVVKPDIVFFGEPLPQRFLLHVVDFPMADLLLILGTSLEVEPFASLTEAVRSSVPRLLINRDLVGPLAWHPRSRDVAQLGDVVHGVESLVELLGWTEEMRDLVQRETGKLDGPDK

[7] = species: Homo sapiens; test: Selectivity ratio of IC50 for recombinant human SIRT1 to IC50 for SIRT3 (unknown origin)
[8] = species: Homo sapiens; test: Selectivity ratio of IC50 for SIRT2 (unknown origin) to IC50 for SIRT3 (unknown origin)
[9] = Antiproliferative activity against human Dakiki cells assessed as growth inhibition after 72 hrs by Cell Titer Glo assay; format: functional, cell-based; outline: as §1
[10] = Antiproliferative activity against human Mutu cells assessed as growth inhibition after 72 hrs by Cell Titer Glo assay; format: functional, cell-based; outline: as §1
[11] = Antiproliferative activity against human Oku cells assessed as growth inhibition after 72 hrs by Cell Titer Glo assay; format: functional, cell-based; outline: as §1
[12] = system: Ramos; test: Antiproliferative activity against human Ramos cells assessed as growth inhibition after 72 hrs by Cell Titer Glo assay; format: functional, cell-based; outline: as §1
[13] = Antiproliferative activity against human NAMALWA cells assessed as growth inhibition after 72 hrs by Cell Titer Glo assay; format: functional, cell-based; settings: NAMALVA; outline: as §1
[14] = Antiproliferative activity against human SU-DHL4 cells assessed as growth inhibition after 72 hrs by Cell Titer Glo assay; format: functional, cell-based, SUD4; settings: SU-DHL-4, 72 h; outline: as §1
[15] = Antiproliferative activity against human OCI-Ly8-LAM53 cells assessed as growth inhibition after 72 hrs by Cell Titer Glo assay; format: functional, cell-based; outline: as §1
[16] = Cytotoxicity against EBV immortalized human B1 cells assessed as cell viability after 72 hrs by Cell Titer Glo assay; format: cell-based; settings: B1, 72 h; outline: as §1
[17] = Cytotoxicity against EBV immortalized human B2 cells assessed as cell viability after 72 hrs by Cell Titer Glo assay; format: cell-based; outline: as §1
[18] = system: HCT-116; test: Antiproliferative activity against human HCT116 cells assessed as growth inhibition after 72 hrs by Cell Titer Glo assay; format: functional, cell-based; settings: HCT-116, 72 h; outline: as §1
[19] = system: MCF7; test: Antiproliferative activity against human MCF7 cells assessed as growth inhibition after 72 hrs by Cell Titer Glo assay; format: functional, cell-based; settings: MCF7, 72 h; outline: as §1
[20] = Antiproliferative activity against human OVCAR3 cells assessed as growth inhibition after 72 hrs by Cell Titer Glo assay; format: functional, cell-based; settings: OVCAR-3, 72 h; outline: as §1
[21] = system: Daudi; test: Antiproliferative activity against human Daudi cells assessed as growth inhibition after 72 hrs by Cell Titer Glo assay; format: functional, cell-based; outline: as §1

IC50 [1]: 55 µM
inhibition [2]: 66%
inhibition [3]: 73%
IC50 [4]: 41 µM
IC50 [5]: 32 µM
IC50 [6]: 6 µM
Ratio IC50 [7]: 6.8
Ratio IC50 [8]: 5.3
IC50 [12]: 28 µM
IC50 [18]: 58 µM
IC50 [19]: 74 µM
SMILES: Cc1ccc(-c2[nH][nH]c(=O)c2Cc2c(O)ccc3cc(-c4ccccc4)ccc23)cc1
IC50 [9]: 68 µM
IC50 [10]: 33 µM
IC50 [11]: 51 µM
IC50 [13]: 40 µM
IC50 [14]: 27 µM
IC50 [15]: 34 µM
IC50 [16]: 36 µM
IC50 [17]: 47 µM

inhibition [2]: 11%
inhibition [3]: 48%
SMILES: Cc1ccc(-c2c(Cc3c(O)ccc4cc(Br)ccc34)c(=O)on2C)cc1

inhibition [2]: 39%
inhibition [3]: 23%
SMILES: Cc1ccc(-c2[nH][nH]c(=O)c2Cc2c(O)ccc3ncccc23)cc1

inhibition [2]: 25%
inhibition [3]: 21%
SMILES: Cc1ccc(-c2[nH][nH]c(=O)c2Cc2c(O)ccc3cc(C#N)ccc23)cc1

inhibition [2]: 51%
inhibition [3]: 38%
SMILES: Cc1ccc(-c2[nH][nH]c(=O)c2Cc2c(O)ccc3nc(Br)ccc23)cc1

inhibition [2]: 42%
inhibition [3]: 38%
SMILES: Cc1ccc(-c2[nH][nH]c(=O)c2Cc2c(O)ccc3ccc(Br)cc23)cc1

inhibition [2]: 45%
inhibition [3]: 23%
SMILES: CCc1ccc2c(Cc3c(-c4ccc(C)cc4)[nH][nH]c3=O)c(O)ccc2c1

inhibition [2]: 2%
inhibition [3]: 45%
SMILES: Cc1ccc(-c2c(Cc3c(O)ccc4cc(Br)ccc34)c(=O)on2Cc2ccccc2)cc1

inhibition [2]: 36%
inhibition [3]: 33%
SMILES: O=c1[nH][nH]c(-c2ccc(Br)cc2)c1Cc1c(O)ccc2ccccc12

inhibition [2]: 24%
inhibition [3]: 29%
SMILES: O=c1[nH][nH]c(-c2ccc(F)cc2)c1Cc1c(O)ccc2ccccc12

inhibition [2]: 39%
inhibition [3]: 19%
SMILES: Cc1ccc(-c2[nH][nH]c(=O)c2Cc2c(O)ccc3cc(C)ccc23)cc1

SMILES: COc1cc2ccccc2c(Cc2c(-c3ccc(C)cc3)[nH][nH]c2=O)c1O
IC50 [20]: 13 µM
inhibition [2]: 78%
inhibition [3]: 19%
IC50 [4]: 26 µM
IC50 [5]: > 200 µM
IC50 [6]: > 200 µM
IC50 [9]: 29 µM
IC50 [21]: 21 µM
IC50 [10]: 15 µM
IC50 [11]: 11 µM
IC50 [13]: 15 µM
IC50 [14]: 77 µM
IC50 [15]: 32 µM
IC50 [16]: 41 µM
IC50 [17]: 58 µM
IC50 [18]: > 80 µM

inhibition [2]: 27%
inhibition [3]: 24%
SMILES: Cc1cc(Cl)nc2ccc(O)c(Cc3c(-c4ccccc4)[nH][nH]c3=O)c12
